Data on 36 sequences can be found in the array DNA melting data of Ke et al. (doi:10.1101/2024.01.08.574731).

The nature of series [1]: folding enthalpy; higher = less favourable; fluorescence melt of hairpins on a sequencing array, two-state fit. As to conditions: sodium 0.088 M. The method, boiled down:
(§1)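 Folding enthalpy and melting temperature come from bootstrapped two-state fits to Cy3 fluorescence of library hairpins carrying annealed Cy3 and quencher oligos on a sequenced MiSeq flow cell. Imaging was done in 50 mM Na-HEPES pH 8.0, 25 mM NaCl, stepping by 2.5 °C up to 60 °C, and signals were normalised to pre-quench Cy3 and to control constructs. Results of four replicates were combined by inverse variance, and fitted temperatures were raised by 9.35 °C to match UV melts.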

Series [2] is described as follows: melting temperature; fluorescence melt of hairpins on a sequencing array, two-state fit, raised by 9.35 °C to match UV melts. As to conditions: sodium 0.088 M. In outline:
as §1

Consider GTCTAAGGAAACCTAGAC (((((.(....).))))), for which the folding enthalpy in series [1] is -25.8 kcal/mol. Moreover, the Tm in series [2] is 34.3 °C.

Regarding GTCTACCGAAAGGTGAC (((.(((....)))))), the folding enthalpy in series [1] is -23.8 kcal/mol. Further, the Tm in series [2] came out at 50.3 °C.

As to GTCTACGAAAGTAAGGAC ((((((....)))..))), the folding enthalpy in series [1] is -19.5 kcal/mol. Besides, the Tm in series [2] was found to be 31.2 °C.

Regarding GTCTACGAAAGTACGAC ((((((....))).))), the folding enthalpy in series [1] is -22.8 kcal/mol. Also, the Tm in series [2] stood at 38.1 °C.

For GTCTACGAAAGTATGGAC ((((((....)))..))), the folding enthalpy in series [1] was -16.3 kcal/mol. Also, the Tm in series [2] came out at 31.3 °C.

For GTCTACGGAAACGTAGAC (((((((....))))))), in series [1], the folding enthalpy was -46.2 kcal/mol. In addition, in series [2], the Tm was determined as 61 °C.

In the case of GTCTACTCGAAAGAGGAC (((..(((....)))))), the folding enthalpy in series [1] is -14.4 kcal/mol. Moreover, the Tm in series [2] was found to be 32.1 °C.

Take GTCTAGCGAAAGCTGGAC (((.(((....))).))): in series [1], the folding enthalpy is -33.7 kcal/mol. In addition, the Tm in series [2] is 61.6 °C.

With GTCTAGCGAAAGCTTGAC (((.(((....))).))), the folding enthalpy in series [1] was -28.7 kcal/mol. Also, the Tm in series [2] amounted to 54.2 °C.

As to GTCTAGGGAAACCCAGAC ((((.((....)).)))), the folding enthalpy in series [1] was -30.1 kcal/mol. Besides, the Tm in series [2] turned out to be 40.9 °C.

Take GTCTAGGGAAACCTAGGC (.(((((....))))).): in series [1], the folding enthalpy was -24.7 kcal/mol. In addition, the Tm in series [2] stood at 46.2 °C.

Consider GTCTATCCGAAAGGAGAC (((..(((....)))))), for which the folding enthalpy in series [1] is -16.5 kcal/mol. Further, the Tm in series [2] is 31.8 °C.

As to GTCTATGAAAATAGAC ((((((....)))))), the folding enthalpy in series [1] was -32.8 kcal/mol. Besides, the Tm in series [2] came to 49.5 °C.

In the case of GTCTCAGGAAACTAAGAC ((((.((....)).)))), in series [1], the folding enthalpy is -11.5 kcal/mol. Further, the Tm in series [2] came out at 24.2 °C.

For GTCTCAGGAAACTGAGGC (.(((((....))))).), in series [1], the folding enthalpy is -37.3 kcal/mol. The Tm in series [2] is 51.1 °C.

Consider GTCTCCCGAAAGGGCGAC (((.(((....))).))), for which the folding enthalpy in series [1] is -30.8 kcal/mol. In series [2], the Tm was found to be 53.2 °C.

As to GTCTCCGAAAGGAATGAC ((((((....)))..))), the folding enthalpy in series [1] is -20.7 kcal/mol. For the same sequence, in series [2], the Tm was 35.2 °C.

With GTCTCCGAAAGGACGGAC ((((((....)))..))), the folding enthalpy in series [1] is -15.7 kcal/mol. Further, the Tm in series [2] amounted to 35.7 °C.

Consider GTCTCCGAAAGGAGGGAC ((((((....)))..))), for which the folding enthalpy in series [1] was -9.56 kcal/mol. Besides, the Tm in series [2] is 41.7 °C.

For GTCTCCGAAAGGATGAC ((((((....))).))), in series [1], the folding enthalpy is -25.6 kcal/mol. The Tm in series [2] is 48.5 °C.

On to GTCTCCGGAAACAGAGAC (((((.(....).))))), for which, in series [1], the folding enthalpy is -25.8 kcal/mol. Also, in series [2], the Tm stood at 38.3 °C.

Consider GTCTCCTCGAAAGAGGAC (((..(((....)))))), for which, in series [1], the folding enthalpy is -9.88 kcal/mol. Moreover, the Tm in series [2] is 32 °C.

Regarding GTCTCGACGAAAGTCGAC (((..(((....)))))), the folding enthalpy in series [1] was -8.21 kcal/mol. Also, the Tm in series [2] amounted to 35.1 °C.

For the sequence GTCTCGCGAAAGCGCGAC (((.(((....))).))), the folding enthalpy in series [1] was -27.7 kcal/mol. The Tm in series [2] worked out at 53 °C.

For GTCTCGCGAAAGCGGAC (((.(((....)))))), the folding enthalpy in series [1] was -16.9 kcal/mol. In addition, the Tm in series [2] was 53.7 °C.

Take GTCTCGGAAACGAGAC ((((((....)))))): in series [1], the folding enthalpy is -44.5 kcal/mol. Also, the Tm in series [2] was found to be 64.8 °C.

Consider GTCTCGGGAAACCGAAAC ((.((((....)))).)), for which the folding enthalpy in series [1] was -15.4 kcal/mol. For the same sequence, the Tm in series [2] came to 34.7 °C.

For GTCTCTCCGAAAGGAGAC (((..(((....)))))), in series [1], the folding enthalpy is -9.6 kcal/mol. For the same sequence, the Tm in series [2] came to 35.8 °C.

For the sequence GTCTCTCGAAAGAGGAC (((.(((....)))))), the folding enthalpy in series [1] was -24.2 kcal/mol. The Tm in series [2] stood at 45.1 °C.

As for GTCTCTCGAAAGAGGGAC (((.(((....))).))), the folding enthalpy in series [1] is -36.1 kcal/mol. For the same sequence, in series [2], the Tm stood at 55.5 °C.

GTCTGACCGAAAGGTGAC (((..(((....)))))): the folding enthalpy in series [1] was -19.3 kcal/mol. Also, in series [2], the Tm was 38.9 °C.

Regarding GTCTGACGAAAGTCTGAC (((.(((....))).))), in series [1], the folding enthalpy was -34 kcal/mol. Also, in series [2], the Tm came out at 57.2 °C.

Turning to GTCTGAGCGAAAGCTGAC (((..(((....)))))), the folding enthalpy in series [1] is -17.6 kcal/mol. Further, in series [2], the Tm was determined as 41.2 °C.

Take GTCTGCGAAAGCAAGAC ((((((....))).))): the folding enthalpy in series [1] was -26.3 kcal/mol. Moreover, the Tm in series [2] is 60.5 °C.

Turning to GTCTGCGAAAGCATAGAC ((((((....)))..))), the folding enthalpy in series [1] was -19.9 kcal/mol. Further, the Tm in series [2] is 45.9 °C.

Consider GTCTGGCGAAAGCCGAC (((.(((....)))))), for which the folding enthalpy in series [1] is -16 kcal/mol. Also, the Tm in series [2] is 55.8 °C.
